Consider three compounds from ChEMBL document CHEMBL4138147, “Discovery of a fluorescent probe with HDAC6 selective inhibition” (Eur J Med Chem, 2017).

One data set deals with Histone deacetylase 1 (Homo sapiens, UniProt Q13547). Nature of the data set: Inhibition of human recombinant full-length HDAC1 (1 to 482 residues) expressed in baculovirus using Boc-Lys(acetyl)-AMC as substrate after 30 mins by fluorescence assay.
In data set [1] the target is T1, Protein deacetylase HDAC6 (Homo sapiens, UniProt Q9UBN7).
T1 sequence (Q9UBN7 whole entry): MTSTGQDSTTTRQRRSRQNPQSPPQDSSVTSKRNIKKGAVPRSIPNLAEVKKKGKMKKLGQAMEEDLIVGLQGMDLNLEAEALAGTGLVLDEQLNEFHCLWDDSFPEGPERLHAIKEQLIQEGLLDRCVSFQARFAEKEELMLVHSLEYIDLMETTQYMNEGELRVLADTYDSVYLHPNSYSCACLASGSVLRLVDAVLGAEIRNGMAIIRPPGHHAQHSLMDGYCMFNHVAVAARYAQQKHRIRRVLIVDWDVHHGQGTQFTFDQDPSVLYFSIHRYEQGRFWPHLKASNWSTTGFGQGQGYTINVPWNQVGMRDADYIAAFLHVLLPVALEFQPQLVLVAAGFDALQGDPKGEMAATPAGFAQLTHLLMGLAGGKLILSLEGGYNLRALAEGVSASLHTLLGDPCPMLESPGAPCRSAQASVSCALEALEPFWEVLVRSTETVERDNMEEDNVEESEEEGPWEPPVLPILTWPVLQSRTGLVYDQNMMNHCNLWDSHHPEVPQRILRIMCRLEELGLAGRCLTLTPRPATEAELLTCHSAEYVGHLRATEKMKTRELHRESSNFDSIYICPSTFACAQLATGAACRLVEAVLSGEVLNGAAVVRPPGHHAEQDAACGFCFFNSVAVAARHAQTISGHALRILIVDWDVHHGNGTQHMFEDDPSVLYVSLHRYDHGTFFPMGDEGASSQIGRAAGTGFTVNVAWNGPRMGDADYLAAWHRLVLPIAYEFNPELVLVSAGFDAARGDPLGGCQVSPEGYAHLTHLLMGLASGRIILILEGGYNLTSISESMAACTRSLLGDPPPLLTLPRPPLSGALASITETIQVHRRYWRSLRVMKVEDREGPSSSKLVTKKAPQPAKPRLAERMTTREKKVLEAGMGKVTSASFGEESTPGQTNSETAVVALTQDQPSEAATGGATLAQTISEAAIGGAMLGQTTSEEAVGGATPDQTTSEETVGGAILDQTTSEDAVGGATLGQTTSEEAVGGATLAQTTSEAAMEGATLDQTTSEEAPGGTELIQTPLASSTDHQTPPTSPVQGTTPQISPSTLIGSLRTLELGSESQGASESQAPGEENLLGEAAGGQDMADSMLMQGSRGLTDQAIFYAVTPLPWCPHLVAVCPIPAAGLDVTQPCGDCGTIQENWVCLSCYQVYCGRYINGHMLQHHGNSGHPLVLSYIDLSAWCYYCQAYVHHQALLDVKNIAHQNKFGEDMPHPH
Nature of the data set: Inhibition of human recombinant full-length HDAC6 expressed in baculovirus infected Sf9 cells using Boc-Lys(acetyl)-AMC as substrate after 30 mins by fluorescence assay.

A further data set has as its target Histone deacetylase 2 (Homo sapiens, UniProt Q92769). Nature of the data set: Inhibition of human recombinant full-length C-terminal GST-tagged HDAC2 expressed in baculovirus infected Sf9 cells using Boc-Lys(acetyl)-AMC as substrate after 30 mins by fluorescence assay. The format is cell-based.
In a further data set the target is Histone deacetylase 3 (Homo sapiens, UniProt O15379). Nature of the data set: Inhibition of human recombinant full-length C-terminal GST-tagged HDAC3 expressed in baculovirus infected Sf9 cells using Boc-Lys(acetyl)-AMC as substrate after 30 mins by fluorescence assay.
For the next data set, the target named is Histone deacetylase 4 (Homo sapiens, UniProt P56524). Nature of the data set: Inhibition of HDAC4 (unknown origin) using Boc-Lys(acetyl)-AMC as substrate after 30 mins by fluorescence assay. The essentials: (§1)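 The HDAC isoform was incubated with substrate and compound (from a 10% DMSO dilution, 5 μL into a 50 μL reaction) at 37 °C for 30 min. The reaction was stopped with developer containing trypsin and TSA.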

Another data set concerns the target Histone deacetylase 5 (Homo sapiens, UniProt Q9UQL6). Nature of the data set: Inhibition of HDAC5 (unknown origin) using Boc-Lys(acetyl)-AMC as substrate after 30 mins by fluorescence assay. The method, boiled down:
as §1

Another data set has as its target T2, Histone deacetylase 7 (Homo sapiens, UniProt Q8WUI4).
T2 sequence (Q8WUI4 whole entry): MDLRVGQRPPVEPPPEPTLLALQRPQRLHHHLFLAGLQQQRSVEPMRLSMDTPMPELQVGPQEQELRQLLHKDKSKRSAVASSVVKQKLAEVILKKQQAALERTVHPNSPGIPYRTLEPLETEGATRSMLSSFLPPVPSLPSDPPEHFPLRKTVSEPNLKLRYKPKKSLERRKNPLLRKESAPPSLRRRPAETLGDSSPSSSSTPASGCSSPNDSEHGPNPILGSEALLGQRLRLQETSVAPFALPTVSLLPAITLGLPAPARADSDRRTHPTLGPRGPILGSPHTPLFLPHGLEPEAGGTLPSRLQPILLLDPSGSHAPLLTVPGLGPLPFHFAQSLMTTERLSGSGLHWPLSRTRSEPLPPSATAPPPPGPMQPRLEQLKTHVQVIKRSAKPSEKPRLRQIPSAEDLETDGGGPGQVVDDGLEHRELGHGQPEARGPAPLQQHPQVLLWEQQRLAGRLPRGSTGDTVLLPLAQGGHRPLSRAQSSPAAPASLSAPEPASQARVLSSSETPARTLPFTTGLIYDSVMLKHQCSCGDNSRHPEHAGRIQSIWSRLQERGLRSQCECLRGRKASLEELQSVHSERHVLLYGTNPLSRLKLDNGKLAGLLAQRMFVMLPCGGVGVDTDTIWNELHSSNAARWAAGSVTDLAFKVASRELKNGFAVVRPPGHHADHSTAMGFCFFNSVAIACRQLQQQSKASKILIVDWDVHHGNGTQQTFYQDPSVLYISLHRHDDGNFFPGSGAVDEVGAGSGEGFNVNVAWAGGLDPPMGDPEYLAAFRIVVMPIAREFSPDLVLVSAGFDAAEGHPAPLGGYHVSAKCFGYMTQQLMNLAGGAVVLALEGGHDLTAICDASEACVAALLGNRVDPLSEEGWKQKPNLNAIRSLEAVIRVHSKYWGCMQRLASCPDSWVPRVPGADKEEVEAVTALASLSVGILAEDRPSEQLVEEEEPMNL
Nature of the data set: Inhibition of HDAC7 (unknown origin) using Boc-Lys(acetyl)-AMC as substrate after 30 mins by fluorescence assay.

The target in another data set is T3, Histone deacetylase 8 (Homo sapiens, UniProt Q9BY41).
T3 sequence (Q9BY41 whole entry): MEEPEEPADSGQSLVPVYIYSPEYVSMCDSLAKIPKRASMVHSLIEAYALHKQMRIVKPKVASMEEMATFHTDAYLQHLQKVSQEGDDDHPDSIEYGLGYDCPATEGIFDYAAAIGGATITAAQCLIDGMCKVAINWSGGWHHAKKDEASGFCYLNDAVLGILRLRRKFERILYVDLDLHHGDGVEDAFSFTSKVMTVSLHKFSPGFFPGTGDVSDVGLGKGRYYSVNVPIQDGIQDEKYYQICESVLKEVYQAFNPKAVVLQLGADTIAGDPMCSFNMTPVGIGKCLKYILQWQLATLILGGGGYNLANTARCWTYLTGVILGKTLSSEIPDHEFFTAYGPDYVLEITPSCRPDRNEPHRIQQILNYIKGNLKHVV
Nature of the data set: Inhibition of HDAC8 (unknown origin) using Boc-Lys(acetyl)-AMC as substrate after 30 mins by fluorescence assay. The essentials: as §1

A further data set has as its target Histone deacetylase 9 (Homo sapiens, UniProt Q9UKV0). Nature of the data set: Inhibition of HDAC9 (unknown origin) using Boc-Lys(acetyl)-AMC as substrate after 30 mins by fluorescence assay. The essentials:
as §1

Data set [2] has as its target T4, Polyamine deacetylase HDAC10 (Homo sapiens, UniProt Q969S8).
T4 sequence (Q969S8 whole entry): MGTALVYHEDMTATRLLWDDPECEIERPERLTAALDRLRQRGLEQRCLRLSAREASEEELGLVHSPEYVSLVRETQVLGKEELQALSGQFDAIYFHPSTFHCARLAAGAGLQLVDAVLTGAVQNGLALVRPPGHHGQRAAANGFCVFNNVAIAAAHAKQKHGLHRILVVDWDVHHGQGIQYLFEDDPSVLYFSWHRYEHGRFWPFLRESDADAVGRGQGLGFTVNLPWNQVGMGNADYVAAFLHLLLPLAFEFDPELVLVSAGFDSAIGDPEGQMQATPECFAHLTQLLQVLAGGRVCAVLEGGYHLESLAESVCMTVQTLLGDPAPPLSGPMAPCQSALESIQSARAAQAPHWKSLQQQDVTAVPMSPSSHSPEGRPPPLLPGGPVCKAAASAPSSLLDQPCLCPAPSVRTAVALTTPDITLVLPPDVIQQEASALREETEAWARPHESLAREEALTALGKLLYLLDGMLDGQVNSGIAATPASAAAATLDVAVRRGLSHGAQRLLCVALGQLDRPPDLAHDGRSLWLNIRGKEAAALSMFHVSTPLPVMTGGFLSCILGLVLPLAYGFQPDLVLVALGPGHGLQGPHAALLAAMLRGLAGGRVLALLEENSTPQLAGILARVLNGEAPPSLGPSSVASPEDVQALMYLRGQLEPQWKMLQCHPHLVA
Nature of the data set: Inhibition of HDAC10 (unknown origin) using Boc-Lys(acetyl)-AMC as substrate after 30 mins by fluorescence assay. The method, boiled down:
as §1

The target of a further data set is T5, Histone deacetylase 11 (Homo sapiens, UniProt Q96DB2).
T5 sequence (Q96DB2 whole entry): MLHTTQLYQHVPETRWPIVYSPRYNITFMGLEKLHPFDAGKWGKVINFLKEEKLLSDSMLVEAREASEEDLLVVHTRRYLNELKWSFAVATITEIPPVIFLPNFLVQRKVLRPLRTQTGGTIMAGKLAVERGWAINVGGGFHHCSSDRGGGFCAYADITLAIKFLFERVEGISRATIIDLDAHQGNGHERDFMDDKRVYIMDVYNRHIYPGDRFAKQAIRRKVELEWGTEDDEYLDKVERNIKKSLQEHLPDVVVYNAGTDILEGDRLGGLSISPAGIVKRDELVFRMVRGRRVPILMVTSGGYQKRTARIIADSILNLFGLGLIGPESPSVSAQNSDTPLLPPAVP
Nature of the data set: Inhibition of HDAC11 (unknown origin) using Boc-Lys(acetyl)-AMC as substrate after 30 mins by fluorescence assay. The method, boiled down: as §1

Data set [3] can be described thus: Drug uptake in human A549 cells assessed as intracellular distribution at 2 uM added after 24 hrs pre-treatment with MG132 followed by compound addition measured after 2 hrs by fluorescence staining-based confocal microscopic analysis. The format is ADME, cell-based. To be noted: a549, 24 h. The essentials:
(§2)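 A549 cells (DMEM, 10% FBS, 37 °C, 5% CO2) given DMSO or 5 μM MG132 for 24 h, fixed in 4% formaldehyde/PBS 20 min, then stained with 2 μM compound in PBS for 2 h. For antibody co-staining, cells were permeabilized with 0.1% Triton X-100, BSA-blocked, and probed overnight at 4 °C with anti-HDAC6 or anti-ubiquitin antibody plus Alexa 647 secondary before the compound. Confocal imaging: compound ex 405/em 500–600 nm; antibody ex 633/em 650–750 nm.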

Data set [4] can be described thus: Drug uptake in cytoplasm of human A549 cells assessed as diffused staining in cytoplasm at 2 uM added after 24 hrs pre-treatment with DMSO followed by compound addition measured after 2 hrs by fluorescence staining-based confocal microscopic analysis. The format is ADME, subcellular. To be noted: a549, 24 h. The method, boiled down:
as §2

Data set [5] concerns the target T6, Protein deacetylase HDAC6 (Homo sapiens) (UniProt Q9UBN7).
T6 sequence (whole entry): T1 sequence (Q9UBN7 whole entry)
Nature of the data set: Binding affinity to HDAC6 in aggresomes of human A549 cells assessed as formation of aggresome-like structures at 2 uM added after 24 hrs pre-treatment with MG132 followed by compound addition measured after 2 hrs by fluorescence staining-based confocal microscopic analysis. The method, boiled down: as §2

In data set [6] the target is T6, Protein deacetylase HDAC6 (Homo sapiens). Nature of the data set: Binding affinity to HDAC6 in aggresomes of human A549 cells assessed as relocation of compound to single bright juxtanuclear structure at 2 uM added after 24 hrs pre-treatment with MG132 followed by compound addition measured after 2 hrs by fluorescence staining-based confocal microscopic analysis. The essentials: as §2

For data set [7] the target is unchanged. Nature of the data set: Binding affinity to HDAC6 in aggresomes of human A549 cells assessed as induction of co-localization of aggresome-like structures with polyubiquitin at 2 uM added after 24 hrs pre-treatment with MG132 followed by compound addition measured after 2 hrs by fluorescence staining-based confocal microscopic analysis. The method, boiled down: as §2

Data set [8] deals with Histone deacetylase 1/2/3 (Homo sapiens) (UniProt Q13547+O15379+Q92769). To be noted: A549, at 500 nM.

The source made the active and inactive calls. The calls are words filed in the database; no cut-off is given here. A value given as a limit tells only on which side of the number the result lay.

Sequence of Histone deacetylase 2 (Q92769 whole entry): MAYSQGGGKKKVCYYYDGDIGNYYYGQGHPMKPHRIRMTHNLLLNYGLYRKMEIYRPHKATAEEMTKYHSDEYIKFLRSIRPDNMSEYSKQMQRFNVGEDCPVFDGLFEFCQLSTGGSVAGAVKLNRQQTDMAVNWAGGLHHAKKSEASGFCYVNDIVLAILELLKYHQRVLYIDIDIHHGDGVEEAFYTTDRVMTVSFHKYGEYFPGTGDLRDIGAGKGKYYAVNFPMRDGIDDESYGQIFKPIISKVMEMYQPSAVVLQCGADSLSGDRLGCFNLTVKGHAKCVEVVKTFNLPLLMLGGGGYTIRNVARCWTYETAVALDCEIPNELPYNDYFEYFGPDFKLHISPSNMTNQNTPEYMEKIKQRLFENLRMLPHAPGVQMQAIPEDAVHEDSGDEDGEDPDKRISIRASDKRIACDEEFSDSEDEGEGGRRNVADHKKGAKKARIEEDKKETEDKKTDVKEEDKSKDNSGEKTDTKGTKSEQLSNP
Sequence of Histone deacetylase 1 (Q13547 whole entry, the tested form may be a part): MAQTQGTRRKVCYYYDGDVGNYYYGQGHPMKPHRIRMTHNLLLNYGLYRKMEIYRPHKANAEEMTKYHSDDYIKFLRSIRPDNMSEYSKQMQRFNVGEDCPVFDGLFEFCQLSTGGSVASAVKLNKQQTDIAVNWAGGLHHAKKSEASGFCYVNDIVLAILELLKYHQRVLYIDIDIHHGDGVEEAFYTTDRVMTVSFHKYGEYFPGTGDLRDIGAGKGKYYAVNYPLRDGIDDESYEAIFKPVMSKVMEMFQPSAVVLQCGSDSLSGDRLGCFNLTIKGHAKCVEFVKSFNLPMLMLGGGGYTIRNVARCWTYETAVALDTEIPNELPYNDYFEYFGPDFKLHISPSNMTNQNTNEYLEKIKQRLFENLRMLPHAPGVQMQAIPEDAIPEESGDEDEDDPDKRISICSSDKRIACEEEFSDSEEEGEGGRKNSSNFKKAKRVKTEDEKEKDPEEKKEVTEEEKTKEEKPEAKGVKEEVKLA
Sequence of Histone deacetylase 3 (O15379 whole entry, canonical isoform): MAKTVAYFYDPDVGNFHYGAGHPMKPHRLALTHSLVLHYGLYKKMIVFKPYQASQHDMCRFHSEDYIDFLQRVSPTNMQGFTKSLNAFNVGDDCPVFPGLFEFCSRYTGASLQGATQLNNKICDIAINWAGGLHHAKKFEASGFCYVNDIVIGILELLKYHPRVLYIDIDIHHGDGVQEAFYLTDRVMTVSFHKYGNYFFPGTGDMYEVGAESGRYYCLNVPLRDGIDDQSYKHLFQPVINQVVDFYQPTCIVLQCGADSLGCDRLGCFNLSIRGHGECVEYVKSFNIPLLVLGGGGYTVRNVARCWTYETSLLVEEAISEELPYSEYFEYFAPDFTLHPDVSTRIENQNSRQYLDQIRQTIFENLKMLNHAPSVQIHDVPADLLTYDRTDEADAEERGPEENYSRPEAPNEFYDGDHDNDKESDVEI
Sequence of Histone deacetylase 9 (Q9UKV0 whole entry): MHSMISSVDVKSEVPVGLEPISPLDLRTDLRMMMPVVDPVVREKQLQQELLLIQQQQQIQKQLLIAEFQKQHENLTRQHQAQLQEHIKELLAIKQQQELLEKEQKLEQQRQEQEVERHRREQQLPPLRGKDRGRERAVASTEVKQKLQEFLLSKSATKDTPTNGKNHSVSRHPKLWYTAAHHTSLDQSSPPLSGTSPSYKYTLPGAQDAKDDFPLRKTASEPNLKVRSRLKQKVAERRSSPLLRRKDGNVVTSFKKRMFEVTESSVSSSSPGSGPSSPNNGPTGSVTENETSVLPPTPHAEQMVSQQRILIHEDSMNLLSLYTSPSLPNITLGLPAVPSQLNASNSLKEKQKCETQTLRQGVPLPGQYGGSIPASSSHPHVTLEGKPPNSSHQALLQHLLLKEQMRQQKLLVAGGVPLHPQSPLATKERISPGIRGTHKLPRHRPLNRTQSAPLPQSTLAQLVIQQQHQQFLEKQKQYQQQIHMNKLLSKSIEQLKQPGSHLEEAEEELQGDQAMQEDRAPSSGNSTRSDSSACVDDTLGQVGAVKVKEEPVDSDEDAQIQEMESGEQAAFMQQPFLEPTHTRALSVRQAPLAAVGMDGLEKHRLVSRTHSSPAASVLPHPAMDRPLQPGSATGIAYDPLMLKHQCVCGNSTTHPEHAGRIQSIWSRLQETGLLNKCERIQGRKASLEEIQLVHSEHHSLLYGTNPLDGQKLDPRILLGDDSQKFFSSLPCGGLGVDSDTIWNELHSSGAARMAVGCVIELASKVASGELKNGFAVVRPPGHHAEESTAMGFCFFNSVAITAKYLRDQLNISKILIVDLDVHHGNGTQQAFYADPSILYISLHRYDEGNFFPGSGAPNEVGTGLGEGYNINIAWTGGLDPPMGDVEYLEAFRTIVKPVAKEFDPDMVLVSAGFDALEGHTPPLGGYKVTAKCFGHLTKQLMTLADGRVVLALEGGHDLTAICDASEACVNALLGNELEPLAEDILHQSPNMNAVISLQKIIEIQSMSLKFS
Sequence of Histone deacetylase 5 (Q9UQL6 whole entry): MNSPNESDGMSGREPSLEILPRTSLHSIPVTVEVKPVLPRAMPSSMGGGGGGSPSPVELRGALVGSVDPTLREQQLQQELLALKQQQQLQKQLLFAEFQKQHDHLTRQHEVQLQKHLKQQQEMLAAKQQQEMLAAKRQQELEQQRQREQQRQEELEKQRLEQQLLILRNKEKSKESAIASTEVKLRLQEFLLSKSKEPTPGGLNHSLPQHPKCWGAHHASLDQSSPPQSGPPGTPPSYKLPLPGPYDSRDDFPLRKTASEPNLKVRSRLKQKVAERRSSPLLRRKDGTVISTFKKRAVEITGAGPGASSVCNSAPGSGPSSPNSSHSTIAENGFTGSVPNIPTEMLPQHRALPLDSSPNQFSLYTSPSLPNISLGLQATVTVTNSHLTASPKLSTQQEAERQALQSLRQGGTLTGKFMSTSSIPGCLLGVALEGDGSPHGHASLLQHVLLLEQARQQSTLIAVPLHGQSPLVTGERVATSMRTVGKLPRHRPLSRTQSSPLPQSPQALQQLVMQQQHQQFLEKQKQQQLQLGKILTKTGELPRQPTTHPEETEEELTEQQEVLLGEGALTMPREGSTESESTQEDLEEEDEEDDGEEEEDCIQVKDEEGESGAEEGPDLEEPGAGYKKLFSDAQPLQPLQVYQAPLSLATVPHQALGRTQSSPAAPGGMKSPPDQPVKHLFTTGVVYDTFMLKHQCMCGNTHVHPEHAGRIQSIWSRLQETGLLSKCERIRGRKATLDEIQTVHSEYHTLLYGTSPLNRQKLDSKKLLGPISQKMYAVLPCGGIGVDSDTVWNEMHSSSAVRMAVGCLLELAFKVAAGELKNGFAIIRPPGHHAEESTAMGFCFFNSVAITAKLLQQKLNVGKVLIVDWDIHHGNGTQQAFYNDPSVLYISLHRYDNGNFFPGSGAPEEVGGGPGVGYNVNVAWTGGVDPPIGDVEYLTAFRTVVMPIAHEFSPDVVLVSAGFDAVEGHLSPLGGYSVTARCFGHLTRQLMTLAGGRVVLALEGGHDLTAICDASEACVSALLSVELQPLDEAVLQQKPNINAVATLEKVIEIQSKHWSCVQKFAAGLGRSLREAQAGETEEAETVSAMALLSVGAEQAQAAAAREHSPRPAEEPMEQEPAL
Sequence of Histone deacetylase 4 (P56524 whole entry, canonical isoform): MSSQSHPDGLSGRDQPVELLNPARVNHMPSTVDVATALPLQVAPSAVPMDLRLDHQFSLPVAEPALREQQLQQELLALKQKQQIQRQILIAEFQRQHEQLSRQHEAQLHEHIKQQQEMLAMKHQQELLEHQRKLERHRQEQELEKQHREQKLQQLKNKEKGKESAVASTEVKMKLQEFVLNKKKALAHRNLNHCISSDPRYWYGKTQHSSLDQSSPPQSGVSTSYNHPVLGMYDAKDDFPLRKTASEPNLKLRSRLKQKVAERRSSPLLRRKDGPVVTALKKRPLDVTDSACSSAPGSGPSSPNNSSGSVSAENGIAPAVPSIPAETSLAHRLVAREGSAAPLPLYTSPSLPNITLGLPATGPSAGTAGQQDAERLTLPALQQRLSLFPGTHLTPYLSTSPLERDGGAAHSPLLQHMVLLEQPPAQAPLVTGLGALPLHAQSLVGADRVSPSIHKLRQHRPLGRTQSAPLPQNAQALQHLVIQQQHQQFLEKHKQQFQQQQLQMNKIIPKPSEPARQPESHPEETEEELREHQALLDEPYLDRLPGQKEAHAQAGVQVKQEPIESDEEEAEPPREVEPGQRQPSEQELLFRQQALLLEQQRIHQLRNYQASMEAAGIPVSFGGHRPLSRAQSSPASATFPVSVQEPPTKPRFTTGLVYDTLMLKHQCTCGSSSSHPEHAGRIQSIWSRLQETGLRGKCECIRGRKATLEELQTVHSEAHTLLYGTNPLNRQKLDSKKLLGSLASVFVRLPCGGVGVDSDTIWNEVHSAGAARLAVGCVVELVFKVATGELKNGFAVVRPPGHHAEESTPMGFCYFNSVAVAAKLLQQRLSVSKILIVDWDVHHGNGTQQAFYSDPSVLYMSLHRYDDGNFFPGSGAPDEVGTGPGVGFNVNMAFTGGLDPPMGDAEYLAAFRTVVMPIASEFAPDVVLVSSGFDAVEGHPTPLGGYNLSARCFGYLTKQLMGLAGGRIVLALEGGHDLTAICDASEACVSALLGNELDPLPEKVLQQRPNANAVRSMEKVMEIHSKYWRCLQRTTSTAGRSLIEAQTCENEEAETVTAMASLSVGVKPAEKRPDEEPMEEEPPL

For the compound `O=C(NO)c1ccc(CCN2C(=O)c3cccc4c(N5CCOCC5)ccc(c34)C2=O)cc1`, the IC50 was above 20000 nM on Histone deacetylase 1; 139 nM in [1]; above 100000 nM at Histone deacetylase 2; above 30000 nM at Histone deacetylase 3; above 100000 nM at Histone deacetylase 4; above 100000 nM on Histone deacetylase 5. In addition, the IC50 against Histone deacetylase 7 was above 100000 nM; at Histone deacetylase 8 it was 3050 nM; on Histone deacetylase 9, above 30000 nM; in data set [2], 1870 nM; against Histone deacetylase 11 it was above 10000 nM. Also, the Drug uptake result in [3] and in data set [4] was “Active” in each case. Besides, the outcome in data set [5], in data set [6] and in data set [7] was Active. Besides, in data set [8], the inhibition entry is “inactive”.

In the case of `O=C(NO)c1ccc(CN2C(=O)c3cccc4c(N5CCOCC5)ccc(c34)C2=O)cc1`, the IC50 was determined as 36.2 nM on Histone deacetylase 1, 2.7 nM in data set [1], 98.8 nM on Histone deacetylase 2 and 11.1 nM on Histone deacetylase 3. Further, in [5], the outcome was inactive. The inhibition entry in data set [8] is “Active”.

Regarding `O=C(CCCCCN1C(=O)c2cccc3c(N4CCOCC4)ccc(c23)C1=O)NO`, the IC50 at Histone deacetylase 1 came to 5.25 nM; in data set [1] it was 0.65 nM; on Histone deacetylase 2, 25.6 nM; at Histone deacetylase 3, 2.65 nM. Besides, the result in data set [5] was inactive.
